# Key:
# [1] = Retention time of the compound by HPLC method; format: physicochemical
# Brain = assay: Drug distribution in brain of C57BL/6J mouse bearing mouse B16F0 cells at 18 to 20 MBq, iv measured over 72 hrs by SPECT imaging study; format: ADME, organism-based; conditions: in vivo
# Procedure, shortened: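 Female C57BL/6J mice bearing s.c. B16F0 tumors (11 days growth) received 18−20 MBq in 100 μL via lateral tail vein (n = 3). Isoflurane anesthesia (5% induction, 2−2.5% maintenance) on a 37 °C heating pad. Planar γ-camera imaging at 10−60 min (5 min frames), 3 and 6 h, 24, 48 and 72 h. Radioactivity localization assessed visually.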
# Mus musculus [2] = assay: Biodistribution in tumor of C57BL/6J mouse bearing mouse B16F0 cells at 0.37 to 1.85 MBq, iv after 1 hr by gamma counting method; format: ADME, organism-based; conditions: in vivo
# Procedure, shortened: (§1)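 Female C57BL/6J mice (5−6 weeks), s.c. inoculated on left flank with 3 × 10^5 B16F0 cells in Ca2+/Mg2+-free PBS, used 11 days later (tumors 2−12 mm). Radiotracer given via tail vein in 100 μL (~0.37 MBq for 1−24 h, 1.85 MBq for 48 h). Organs dissected, weighed, γ-counted, decay corrected. Expressed as % ID/g against injected-dose dilutions. Mean ± SEM, n = 5.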
# Mus musculus [3] = assay: Biodistribution in tumor of C57BL/6J mouse bearing mouse B16F0 cells at 0.37 to 1.85 MBq, iv after 3 hrs by gamma counting method; format: ADME, organism-based; conditions: in vivo; procedure, shortened: as §1
# Mus musculus [4] = assay: Biodistribution in tumor of C57BL/6J mouse bearing mouse B16F0 cells at 0.37 to 1.85 MBq, iv after 16 hrs by gamma counting method; format: ADME, organism-based; conditions: in vivo; procedure, shortened: as §1
# Mus musculus [5] = assay: Biodistribution in tumor of C57BL/6J mouse bearing mouse B16F0 cells at 0.37 to 1.85 MBq, iv after 24 hrs by gamma counting method; format: ADME, organism-based; conditions: in vivo; procedure, shortened: as §1
# Mus musculus [6] = assay: Biodistribution in tumor of C57BL/6J mouse bearing mouse B16F0 cells at 0.37 to 1.85 MBq, iv after 48 hrs by gamma counting method; format: ADME, organism-based; conditions: in vivo; procedure, shortened: as §1
# Mus musculus [7] = assay: Biodistribution in eyes of C57BL/6J mouse bearing mouse B16F0 cells at 0.37 to 1.85 MBq, iv after 48 hrs by gamma counting method; format: ADME, organism-based, Eye; conditions: in vivo; procedure, shortened: as §1
# Mus musculus [8] = assay: Biodistribution in large gastrointestinal tract of C57BL/6J mouse bearing mouse B16F0 cells at 0.37 to 1.85 MBq, iv after 3 hrs by gamma counting method; format: ADME, organism-based, Large intestine; conditions: in vivo; procedure, shortened: as §1
# Mus musculus [9] = assay: Biodistribution in large gastrointestinal tract of C57BL/6J mouse bearing mouse B16F0 cells at 0.37 to 1.85 MBq, iv after 6 hrs by gamma counting method; format: ADME, organism-based; conditions: in vivo; procedure, shortened: as §1
# Mus musculus [10] = assay: Biodistribution in large gastrointestinal tract of C57BL/6J mouse bearing mouse B16F0 cells at 0.37 to 1.85 MBq, iv after 24 hrs by gamma counting method; format: ADME, organism-based, Large intestine; conditions: in vivo; procedure, shortened: as §1
# Mus musculus [11] = assay: Biodistribution in large gastrointestinal tract of C57BL/6J mouse bearing mouse B16F0 cells at 0.37 to 1.85 MBq, iv after 48 hrs by gamma counting method; format: ADME, organism-based; conditions: in vivo; procedure, shortened: as §1
# Mus musculus [12] = assay: Biodistribution in small gastrointestinal tract of C57BL/6J mouse bearing mouse B16F0 cells at 0.37 to 1.85 MBq, iv after 6 hrs by gamma counting method; format: ADME, organism-based, Small intestine; conditions: in vivo; procedure, shortened: as §1
# Mus musculus [13] = assay: Biodistribution in thyroid gland of C57BL/6J mouse bearing mouse B16F0 cells at 0.37 to 1.85 MBq, iv after 3 hrs by gamma counting method; format: ADME, organism-based; conditions: in vivo; procedure, shortened: as §1
# Mus musculus [14] = assay: Biodistribution in thyroid gland of C57BL/6J mouse bearing mouse B16F0 cells at 0.37 to 1.85 MBq, iv after 6 hrs by gamma counting method; format: ADME, organism-based; conditions: in vivo; procedure, shortened: as §1
# Mus musculus [15] = assay: Biodistribution in thyroid gland of C57BL/6J mouse bearing mouse B16F0 cells at 0.37 to 1.85 MBq, iv after 48 hrs by gamma counting method; format: ADME, organism-based; conditions: in vivo; procedure, shortened: as §1
# Spleen [16] = assay: Biodistribution in spleen of C57BL/6J mouse bearing mouse B16F0 cells at 0.37 to 1.85 MBq, iv after 1 hr by gamma counting method; format: ADME, organism-based; conditions: in vivo; procedure, shortened: as §1
# Spleen [17] = assay: Biodistribution in spleen of C57BL/6J mouse bearing mouse B16F0 cells at 0.37 to 1.85 MBq, iv after 6 hrs by gamma counting method; format: ADME, organism-based; conditions: in vivo; procedure, shortened: as §1
# Spleen [18] = assay: Biodistribution in spleen of C57BL/6J mouse bearing mouse B16F0 cells at 0.37 to 1.85 MBq, iv after 16 hrs by gamma counting method; format: ADME, organism-based; conditions: in vivo; procedure, shortened: as §1
# Spleen [19] = assay: Biodistribution in spleen of C57BL/6J mouse bearing mouse B16F0 cells at 0.37 to 1.85 MBq, iv after 48 hrs by gamma counting method; format: ADME, organism-based; conditions: in vivo; procedure, shortened: as §1
# Liver [20] = assay: Biodistribution in liver of C57BL/6J mouse bearing mouse B16F0 cells at 0.37 to 1.85 MBq, iv after 1 hr by gamma counting method; format: ADME, organism-based; conditions: in vivo; procedure, shortened: as §1
# Liver [21] = assay: Biodistribution in liver of C57BL/6J mouse bearing mouse B16F0 cells at 0.37 to 1.85 MBq, iv after 3 hrs by gamma counting method; format: ADME, organism-based; conditions: in vivo; procedure, shortened: as §1
# Liver [22] = assay: Biodistribution in liver of C57BL/6J mouse bearing mouse B16F0 cells at 0.37 to 1.85 MBq, iv after 6 hrs by gamma counting method; format: ADME, organism-based; conditions: in vivo; procedure, shortened: as §1
# Kidney = assay: Biodistribution in kidney of C57BL/6J mouse bearing mouse B16F0 cells at 0.37 to 1.85 MBq, iv after 3 hrs by gamma counting method; format: ADME, organism-based; conditions: in vivo; procedure, shortened: as §1
# Mus musculus [23] = assay: Whole body clearance in C57BL/6J mouse bearing mouse B16F0 cells at 0.37 to 1.85 MBq, iv after 16 hrs by gamma counting method; format: ADME, organism-based; conditions: in vivo
# [24] = Ratio of AUC in tumor to eyes of C57BL/6J mouse bearing mouse B16F0 cells at 0.37 to 1.85 MBq, iv by gamma counting method; format: ADME, organism-based; conditions: in vivo
# Procedure, shortened: (§2)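 Biodistribution in B16F0-bearing C57BL/6J mice given i.v. tail-vein tracer (~0.37 MBq for 1–24 h, 1.85 MBq for 48 h). Sacrifice at 1, 3, 6, 16, 24 and 48 h, then organs dissected, weighed and γ-counted as decay-corrected % ID/g. Tumor AUC divided by each organ AUC; mean of ratios ± SEM, n = 5.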
# [25] = Ratio of AUC in tumor to gastrointestinal tract of C57BL/6J mouse bearing mouse B16F0 cells at 0.37 to 1.85 MBq, iv by gamma counting method; format: ADME, organism-based; conditions: in vivo; procedure, shortened: as §2
# [26] = Stability in eyes of C57BL/6J mouse bearing mouse B16F0 cells assessed as intact parent compound level at 0.37 to 1.85 MBq, iv after 3 hrs by radio-HPLC and radio-TLC method; format: ADME, organism-based, Eye; conditions: in the assay text read “20 MBq” for “0.37 to 1.85 MBq”, read-out: Stability
# Procedure, shortened: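 Tumor-bearing C57BL/6J mice were sampled 3 and 24 h after i.v. tracer. Tissue was sonicated in CH3CN/water (3:2) with cold iodo standard and KI, then centrifuged. Urine was diluted and spiked; plasma was spiked, with CH3CN precipitation for TLC. Intact fraction came from silica radio-TLC (spot matching standard Rf) and radio-HPLC with precolumn/C18 column switching.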
Retention_time [1],Drug uptake (Brain),Drug uptake (Mus musculus [2]),Drug uptake (Mus musculus [3]),Drug uptake (Mus musculus [4]),Drug uptake (Mus musculus [5]),Drug uptake (Mus musculus [6]),Drug uptake (Mus musculus [7]),Drug uptake (Mus musculus [8]),Drug uptake (Mus musculus [9]),Drug uptake (Mus musculus [10]),Drug uptake (Mus musculus [11]),Drug uptake (Mus musculus [12]),Drug uptake (Mus musculus [13]),Drug uptake (Mus musculus [14]),Drug uptake (Mus musculus [15]),Drug uptake (Spleen [16]),Drug uptake (Spleen [17]),Drug uptake (Spleen [18]),Drug uptake (Spleen [19]),also measured,Compound
14.8 min,Not Active,6.2 % ID/g,11.6 % ID/g,18.1 % ID/g,15.2 % ID/g,13.2 % ID/g,38.7 % ID/g,10.9 % ID/g,17.6 % ID/g,8 % ID/g,0.6 % ID/g,9.8 % ID/g,3.4 % ID/g,3.1 % ID/g,2.4 % ID/g,9.6 % ID/g,3.6 % ID/g,1.3 % ID/g,0.1 % ID/g,Drug uptake (Liver [20]): 41.8 % ID/g; Drug uptake (Liver [21]): 38.8 % ID/g; Drug uptake (Liver [22]): 35.1 % ID/g; Drug uptake (Kidney): 7.4 % ID/g; CL (Mus musculus [23]): > 98%; Ratio [24]: 0.44; Ratio [25]: 3; remaining at 3 h [26]: 90%,O=C(CN1Cc2ccccc2C1=O)NC1CCN(Cc2ccc([123I])cc2)CC1
12.2 min,Not Active,17.1 % ID/g,20 % ID/g,18.4 % ID/g,14.4 % ID/g,13.1 % ID/g,31.6 % ID/g,11.9 % ID/g,18.6 % ID/g,1.4 % ID/g,0.3 % ID/g,6.1 % ID/g,2.2 % ID/g,3.5 % ID/g,5.3 % ID/g,2.6 % ID/g,2.1 % ID/g,0.8 % ID/g,0.2 % ID/g,Drug uptake (Liver [20]): 15.9 % ID/g; Drug uptake (Liver [21]): 13.4 % ID/g; Drug uptake (Liver [22]): 10.1 % ID/g; Drug uptake (Kidney): 6.2 % ID/g; CL (Mus musculus [23]): > 98%; Ratio [24]: 0.47; Ratio [25]: 5.5; remaining at 3 h [26]: 60%,O=C(c1ccc2cccnc2n1)N1CCN(Cc2ccc([123I])cc2)CC1
16.6 min,Not Active,19.2 % ID/g,32.1 % ID/g,20.4 % ID/g,12.9 % ID/g,5.6 % ID/g,19 % ID/g,59.6 % ID/g,87.1 % ID/g,1.7 % ID/g,0.2 % ID/g,11.5 % ID/g,2.7 % ID/g,2.7 % ID/g,2.1 % ID/g,3.5 % ID/g,1 % ID/g,0.3 % ID/g,0.05 % ID/g,Drug uptake (Liver [20]): 19.5 % ID/g; Drug uptake (Liver [21]): 13.2 % ID/g; Drug uptake (Liver [22]): 6.3 % ID/g; Drug uptake (Kidney): 9 % ID/g; CL (Mus musculus [23]): > 98%; Ratio [24]: 0.52; Ratio [25]: 1.8; remaining at 3 h [26]: 60%,O=C(c1ccc2c(n1)NCCC2)N1CCN(Cc2ccc([123I])cc2)CC1
16.7 min,Not Active,10.3 % ID/g,10.8 % ID/g,11.6 % ID/g,7.8 % ID/g,5 % ID/g,15.8 % ID/g,21.4 % ID/g,23.1 % ID/g,1 % ID/g,0.1 % ID/g,2.6 % ID/g,1.5 % ID/g,2.8 % ID/g,3.4 % ID/g,0.2 % ID/g,0.4 % ID/g,0.2 % ID/g,0.09 % ID/g,Drug uptake (Liver [20]): 12.3 % ID/g; Drug uptake (Liver [21]): 5.6 % ID/g; Drug uptake (Liver [22]): 3.1 % ID/g; Drug uptake (Kidney): 8.4 % ID/g; CL (Mus musculus [23]): > 98%; Ratio [24]: 0.42; Ratio [25]: 2.9; remaining at 3 h [26]: 90%,O=C(CN1Cc2ccccc2C1=O)N1C[C@H]2CN(Cc3ccc([123I])cc3)C[C@H]2C1
